Several values for one entry are separate records, joined by “and”; a condition that tells them apart may be missing. Equal values may be shown once.
Assays:
Homo sapiens = organism: Homo sapiens; experiment: Selectivity index, ratio for human adenosine A2A receptor to human adenosine A2B receptor
Adenosine receptor A2b = target: T1, Adenosine receptor A2b (Homo sapiens, UniProt P29275); experiment: Displacement of [3H]DPCPX from human adenosine A2B receptor expressed in HEK293 cells; assay type: cell-based
T1 sequence (P29275 whole entry): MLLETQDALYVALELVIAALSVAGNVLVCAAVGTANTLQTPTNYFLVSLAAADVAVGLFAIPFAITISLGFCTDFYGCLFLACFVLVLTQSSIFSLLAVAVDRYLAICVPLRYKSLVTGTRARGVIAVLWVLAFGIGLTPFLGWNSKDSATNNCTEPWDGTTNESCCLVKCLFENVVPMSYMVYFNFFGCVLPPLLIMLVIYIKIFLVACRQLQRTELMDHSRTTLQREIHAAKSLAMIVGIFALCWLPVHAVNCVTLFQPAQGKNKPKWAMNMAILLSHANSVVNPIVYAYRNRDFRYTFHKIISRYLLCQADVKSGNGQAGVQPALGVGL

Adenosine receptor A2a = Adenosine receptor A2a (Homo sapiens, UniProt P29274); experiment: Displacement of [3H]ZM-241385 from human adenosine A2A receptor expressed in CHO cells; assay type: cell-based
Adenosine receptor A2a, sequence (P29274 whole entry): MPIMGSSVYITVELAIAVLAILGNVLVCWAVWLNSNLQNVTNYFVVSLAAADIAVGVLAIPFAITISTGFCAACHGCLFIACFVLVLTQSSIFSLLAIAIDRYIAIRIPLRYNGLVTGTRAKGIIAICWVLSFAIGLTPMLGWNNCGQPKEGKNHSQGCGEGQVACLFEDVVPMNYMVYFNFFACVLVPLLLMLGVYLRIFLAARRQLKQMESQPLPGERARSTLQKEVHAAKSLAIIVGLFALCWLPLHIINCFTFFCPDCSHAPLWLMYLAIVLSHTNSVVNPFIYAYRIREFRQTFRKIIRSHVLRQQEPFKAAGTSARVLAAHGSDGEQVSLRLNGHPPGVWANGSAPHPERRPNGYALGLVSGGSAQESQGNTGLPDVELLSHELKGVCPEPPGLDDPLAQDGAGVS
Procedure, shortened: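 Competition binding at cloned human receptors: [3H]DPCPX for A1 and A2B, [3H]ZM241385 for A2A, [3H]NECA for A3. Screening compounds are reported as % radioligand displacement at one concentration. SEM below 10%.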

Row | SMILES | Ratio (Homo sapiens) | Ki (Adenosine receptor A2b; read-out: Log Ki (converted)) | Ki (Adenosine receptor A2a) | Ki (Adenosine receptor A2b; read-out: Ki)
1 | Cn1c(=O)c2[nH]c(-c3ccc(OCC(=O)N4CCC(c5ccccc5)CC4)cc3)cc2n(C)c1=O | 64.6 | 12.3 nM | 794 nM | –
2 | Cn1c(=O)c2[nH]c(-c3ccc(OCC(=O)N4CCC(O)(c5ccc(Cl)cc5)CC4)cc3)cc2n(C)c1=O | 112 | 2.88 nM | 324 nM | –
3 | Cc1ccc(N2CCN(C(=O)C(C)Oc3ccc(-c4cc5c([nH]4)c(=O)n(C)c(=O)n5C)cc3)CC2)cc1 (stereo not drawn) | 213 | – | 389 nM | 2 nM
4 | CCCn1c(=O)c2[nH]c(-c3ccc(OCC(=O)N4CCN(Cc5ccccc5)CC4)cc3)cc2n(CCC)c1=O | 41.7 | 6.17 nM | 257 nM | –
5 | Cn1c(=O)c2[nH]c(-c3ccc(OCC(=O)N4CCN(c5ccc(O)cc5)CC4)cc3)cc2n(C)c1=O | 22 | 27.5 nM | 617 nM | –
6 | COc1cc(-c2cc3c([nH]2)c(=O)n(C)c(=O)n3C)ccc1OCC(=O)N1CCc2ccccc2C1 | 39 | 170 nM | 6760 nM | –
7 | COc1cc(-c2cc3c([nH]2)c(=O)n(C)c(=O)n3C)ccc1OCC(=O)N1CCN(c2ccccc2)CC1 | 25.1 | 57.5 nM | 1450 nM | –
8 | CCCn1c(=O)n(C)c(=O)c2[nH]c(-c3ccc(OCC(=O)N4CCc5ccccc5C4)cc3)cc21 | – | 14.5 nM and 7.24 nM | 209 nM and 1000 nM | –
9 | CCCn1c(=O)c2[nH]c(-c3ccc(OCC(=O)N4CCC(c5ccccc5)(c5ccccc5)CC4)cc3)cc2n(CCC)c1=O | 40.7 | 21.4 nM | 1050 nM | –
10 | CCCn1c(=O)n(C)c(=O)c2[nH]c(-c3ccc(OCC(=O)N4CCC(c5ccccc5)CC4)cc3)cc21 | 398 | – | 1020 nM | 2.5 nM
11 | CCCn1c(=O)n(C)c(=O)c2[nH]c(-c3ccc(OCC(=O)N4CCN(c5cccc(Cl)c5)CC4)cc3)cc21 | 79 | 6.03 nM | 479 nM | –
12 | Cn1c(=O)c2[nH]c(-c3ccc(OCC(=O)N4CCN(c5ccccn5)CC4)cc3)cc2n(C)c1=O | 12 | 58.9 nM | 708 nM | –
13 | CCCn1c(=O)n(C)c(=O)c2[nH]c(-c3ccc(OCC(=O)N4CCN(c5nc6ccc(Cl)cc6s5)CC4)cc3)cc21 | 106 | 5.75 nM | 631 nM | –
14 | CCCn1c(=O)n(C)c(=O)c2[nH]c(-c3ccc(OC(C)(C)C(=O)N4CCN(c5ccccc5)CC4)cc3)cc21 | 135 | 4.17 nM | 562 nM | –
15 | Cn1c(=O)c2[nH]c(-c3ccc(OCC(=O)N4CCN(c5ccccc5Cl)CC4)cc3)cc2n(C)c1=O | 56 | 6.31 nM | 355 nM | –
16 | CCCn1c(=O)c2[nH]c(-c3ccc(OCC(=O)N4CCC(O)(c5ccccc5)CC4)cc3)cc2n(CCC)c1=O | 85.1 | 13.5 nM | 1150 nM | –
17 | CCCn1c(=O)n(C)c(=O)c2[nH]c(-c3ccc(OCC(=O)N4CCN(c5ccccc5)CC4)cc3)cc21 | 27.5 | 25.7 nM | 708 nM | –

Row | SMILES | Ratio (Homo sapiens) | Ki (Adenosine receptor A2b; read-out: Log Ki (converted)) | Ki (Adenosine receptor A2a) | Ki (Adenosine receptor A2b; read-out: Ki)
18 | CCCn1c(=O)c2[nH]c(-c3ccc(OCC(=O)N4CCN(c5nc6ccc(Cl)cc6s5)CC4)cc3)cc2n(CCC)c1=O | 77.6 | 10.5 nM | 813 nM | –
19 | CC(Oc1ccc(-c2cc3c([nH]2)c(=O)n(C)c(=O)n3C)cc1)C(=O)N1CCN(c2ccccc2)CC1 (stereo not drawn) | 17.4 | 20.4 nM | 355 nM | –
20 | CCCn1c(=O)c2[nH]c(-c3ccc(OCC(=O)N4CCN(C(c5ccccc5)c5ccccc5)CC4)cc3)cc2n(CCC)c1=O | 30.9 | 51.3 nM | 1580 nM | –
21 | Cn1c(=O)c2[nH]c(-c3ccc(OCC(=O)N4CCN(c5ccc(F)cc5)CC4)cc3)cc2n(C)c1=O | 33.8 | 9.55 nM | 324 nM | –
22 | COc1ccccc1N1CCN(C(=O)COc2ccc(-c3cc4c([nH]3)c(=O)n(C)c(=O)n4C)cc2)CC1 | 45.7 | 51.3 nM | 2340 nM | –
23 | Cn1c(=O)c2[nH]c(-c3ccc(OCC(=O)N4CCN(Cc5ccccc5)CC4)cc3)cc2n(C)c1=O | 28.8 | 53.7 nM | 1550 nM | –
24 | CCCn1c(=O)n(C)c(=O)c2[nH]c(-c3ccc(OCC(=O)N4CCC(c5ccccc5OC)CC4)cc3)cc21 | 66.1 | 6.17 nM | 407 nM | –
25 | CN1CCN(C(=O)COc2ccc(-c3cc4c([nH]3)c(=O)n(C)c(=O)n4C)cc2)CC1 | 4.05 | 174 nM | 794 nM | –
26 | COCCn1c(=O)c2[nH]c(-c3ccc(OCC(=O)N4CCN(c5ccccc5)CC4)cc3)cc2n(CCOC)c1=O | 81 | 4.9 nM | 398 nM | –
27 | CCCn1c(=O)c2[nH]c(-c3ccc(OCC(=O)N4CCN(c5ccccc5)CC4)cc3)cc2n(C)c1=O | 24 | 13.2 nM | 316 nM | –
28 | CC(Oc1ccc(-c2cc3c([nH]2)c(=O)n(C)c(=O)n3C)cc1)C(=O)N1CCN(c2ccccc2Cl)CC1 (stereo not drawn) | 10.5 | 70.8 nM | 741 nM | –
29 | COc1ccc(C2CCN(C(=O)COc3ccc(-c4cc5c([nH]4)c(=O)n(C)c(=O)n5C)cc3OC)CC2)cc1 | 28.2 | 30.9 nM | 871 nM | –
30 | CCn1c(=O)c2[nH]c(-c3ccc(OCC(=O)N4CCN(c5ccccc5)CC4)cc3)cc2n(CC)c1=O | 26.9 | 25.7 nM | 692 nM | –
31 | CCCn1c(=O)n(C)c(=O)c2[nH]c(-c3ccc(OCC(=O)N4CCN(c5c(Cl)cncc5Cl)CC4)cc3)cc21 | 151 | 4.27 nM | 646 nM | –
32 | Cn1c(=O)c2[nH]c(-c3ccc(OCC(=O)N4CCN(c5ccc(C#N)cc5)CC4)cc3)cc2n(C)c1=O | 56 | 6.31 nM | 355 nM | –
33 | CCCn1c(=O)n(C)c(=O)c2[nH]c(-c3ccc(OCC(=O)N4CCN(c5ccccc5Cl)CC4)cc3)cc21 | 74.1 | 14.8 nM | 1100 nM | –

Continued by falling Ki (Adenosine receptor A2a), values first:

Row | Ratio (Homo sapiens) | Ki (Adenosine receptor A2b; read-out: Log Ki (converted)) | Ki (Adenosine receptor A2a) | Ki (Adenosine receptor A2b; read-out: Ki) | SMILES
34 | 26.9 | 11.2 nM | 302 nM | – | Cn1c(=O)c2[nH]c(-c3ccc(OCC(=O)N4CCC(C(=O)c5ccc(F)cc5)CC4)cc3)cc2n(C)c1=O
35 | 26 | 8.13 nM | 269 nM | – | CC(Oc1ccc(-c2cc3c([nH]2)c(=O)n(C)c(=O)n3C)cc1)C(=O)N1CCN(c2ccc(Br)cc2)CC1 (stereo not drawn)
36 | 25 | 9.55 nM | 240 nM | – | O=C(COc1ccc(-c2cc3c([nH]2)c(=O)n(CC2CC2)c(=O)n3CC2CC2)cc1)N1CCc2ccccc2C1
37 | 36.3 | 6.61 nM | 240 nM | – | CCCn1c(=O)c2[nH]c(-c3ccc(OC(C)C(=O)N4CCN(c5ccccc5)CC4)cc3)cc2n(CCC)c1=O (stereo not drawn)
38 | 3.2 | 69.2 nM | 224 nM | – | CCCn1c(=O)c2[nH]c(-c3ccc(OCC(=O)N4CCN(c5ccccc5Cl)CC4)cc3)cc2n(C)c1=O
39 | 50.1 | 3.63 nM | 182 nM | – | Cn1c(=O)c2[nH]c(-c3ccc(OCC(=O)N4CCN(c5nc6cc(Cl)ccc6s5)CC4)cc3)cc2n(C)c1=O
40 | 41.7 | 4.17 nM | 174 nM | – | CCCn1c(=O)c2[nH]c(-c3ccc(OCC(=O)N4CCN(c5ccc(C(F)(F)F)cc5)CC4)cc3)cc2n(CCC)c1=O
41 | 5.49 | 31.6 nM | 174 nM | – | Cn1c(=O)c2[nH]c(-c3ccc(OC(C)(C)C(=O)N4CCN(c5ccccc5)CC4)cc3)cc2n(C)c1=O
42 | 12.9 | 13.2 nM | 170 nM | – | COc1ccc(N2CCN(C(=O)COc3ccc(-c4cc5c([nH]4)c(=O)n(C)c(=O)n5C)cc3)CC2)cc1
43 | 33.8 | 4.79 nM | 162 nM | – | CCCn1c(=O)c2[nH]c(-c3ccc(OCC(=O)N4CCN(c5ccccc5)CC4)cc3)cc2n(CCC)c1=O
44 | 33.9 | 4.68 nM | 158 nM | – | CCCn1c(=O)c2[nH]c(-c3ccc(OC(C)C(=O)N4CCc5ccccc5C4)cc3)cc2n(CCC)c1=O (stereo not drawn)
45 | 55 | – | 155 nM | 3 nM | Cn1c(=O)c2[nH]c(-c3ccc(OCC(=O)N4CCN(c5cccc(Cl)c5)CC4)cc3)cc2n(C)c1=O
46 | 7.6 | 20.4 nM | 155 nM | – | CCCn1c(=O)c2[nH]c(-c3ccc(OCC(=O)N4CCN(C(=O)Oc5ccccc5)CC4)cc3)cc2n(CCC)c1=O
47 | 3.9 | 38.9 nM | 151 nM | – | CCCn1c(=O)c2[nH]c(-c3ccc(OCC(=O)N4CCN(C(=O)OCc5ccccc5)CC4)cc3)cc2n(CCC)c1=O
48 | 75.9 | – | 115 nM | 1.5 nM | CCCn1c(=O)c2[nH]c(-c3ccc(OCC(=O)N4CCN(c5cccc(Cl)c5)CC4)cc3)cc2n(CCC)c1=O
49 | 33.1 | 3.47 nM | 115 nM | – | Cn1c(=O)c2[nH]c(-c3ccc(OCC(=O)N4CCN(c5ccc(Br)cc5)CC4)cc3)cc2n(C)c1=O
50 | 40.7 | 2.29 nM | 93.3 nM | – | CCCn1c(=O)c2[nH]c(-c3ccc(OCC(=O)N4CCc5ccccc5C4)cc3)cc2n(CCC)c1=O
51 | 9.8 | 7.59 nM | 74.1 nM | – | CCCn1c(=O)c2[nH]c(-c3ccc(OCC(=O)N4CCN(c5c(Cl)cncc5Cl)CC4)cc3)cc2n(CCC)c1=O
52 | 4.2 | 11.7 nM | 49 nM | – | O=C(COc1ccc(-c2cc3c([nH]2)c(=O)n(CC2CC2)c(=O)n3CC2CC2)cc1)N1CCN(c2ccccc2)CC1
53 | 5.5 | 6.92 nM | 38 nM | – | CCCn1c(=O)c2[nH]c(-c3ccc(OCC(=O)N4CCN(c5ccccc5Cl)CC4)cc3)cc2n(CCC)c1=O

— ChEMBL document CHEMBL1143979, “1-, 3- and 8-substituted-9-deazaxanthines as potent and selective antagonists at the human A2B adenosine receptor” (Bioorg Med Chem, 2008)
